Laboratory results published in ChEMBL document CHEMBL1255219, “Discovery of a β-d-2'-deoxy-2'-α-fluoro-2'-β-C-methyluridine nucleotide prodrug (PSI-7977) for the treatment of hepatitis C virus” (J Med Chem, 2010).

Experiments:
[1] = tested on: CCRF-CEM; experiment: Cytotoxicity against human CEM cells assessed as inhibition of ribosomal DNA up to 100 uM; type: cell-based
In short: (§1)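 CEM or HepG2 cells at 1 × 10^4 per well, compound serially diluted from 100 μM, 14 days at 37 °C, 5% CO2. Medium with compound renewed on days 7 and 11. Total DNA extracted; mitochondrial COXII DNA and rDNA measured by multiplex quantitative PCR. ΔCt converted to log reduction, inhibition relative to untreated cells, and the 90% inhibitory concentration reported.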

[2] = tested on: Hepatitis C virus; experiment: Antiviral activity against HCV infected in human ET-lunet cells; type: functional, Hepacivirus hominis
In short: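 ET-lunet replicon cells seeded at 3000 cells/well. Compounds serially diluted in culture medium without G418 and added to cells, which were incubated 4 days at 37 °C in 5% CO2. HCV RNA replication measured by quantitative real-time RT-PCR as ΔCt against the mean no-drug control threshold cycle. EC90, the concentration giving 90% inhibition, was calculated.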

[3] = tested on: Hepatitis C virus; experiment: Antiviral activity against HCV infected in human clone A cells; type: functional, Hepacivirus hominis
In short: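 Clone A replicon cells seeded at 1500 cells/well. Compounds serially diluted in G418-free culture medium and added, then incubated 4 days at 37 °C in 5% CO2. HCV RNA quantified by real-time RT-PCR as ΔCt relative to the mean no-drug control.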

[4] = tested on: CCRF-CEM; experiment: Cytotoxicity against human CEM cells assessed as inhibition of mitochondrial DNA up to 100 uM; type: cell-based; in short: as §1
[5] = tested on: Hepatitis C virus NS5B S96T/N142T mutant; experiment: Antiviral activity against HCV expressing NS5B polymerase S96T/N142T mutation infected in human ET-lunet cells
[6] = tested on: Hepatitis C virus; experiment: Antiviral activity against HCV expressing NS5B polymerase S282T mutation infected in clone A cells; type: functional, Hepacivirus hominis
In short: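 Replicon cells seeded at 1500 (clone A) or 3000 (ET-lunet) per well. Serially diluted compound added in medium without G418, 4 days at 37 °C, 5% CO2. HCV RNA measured by real-time RT-PCR as ΔCt versus no-drug control. EC90 calculated; fold change of S282T mutant versus wild-type replicon EC90. At least three independent experiments.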

[7] = tested on: Rattus norvegicus; experiment: Toxicity in rat assessed as change in body weight at 50 to 1800 mg/kg, po after 14 days; type: organism-based; parameters: dose 50-1800 mg/kg, route oral; details: in vivo, 336 h
In short: (§2)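 Rats (CD SD, 4–5 weeks, 76–100 g) given a single oral dose of 50, 300 or 1800 mg/kg, or vehicle (30% PEG400/30% Tween 20/20% corn oil/20% water). Observed daily for 14 days with daily body weights. Necropsy on day 15 with macroscopic examination and liver and paired kidney weights.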

[8] = Cmax in cynomolgus monkey plasma at 50 mg/kg, po qd for 4 days; type: ADME, organism-based, Macaca fascicularis; parameters: dose 50 mg/kg, route oral
In short: (§3)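 Oral gavage (dog gastric, monkey nasogastric), 50 mg/kg in 20% w/v hydroxypropyl-β-cyclodextrin in water, 2.5 mL/kg, once daily for 4 consecutive days. Blood sampled into K2EDTA at 1, 2, 4, 6, 12 and 24 h postdose on day 3. Prodrug in plasma quantified by LC/MS/MS, noncompartmental analysis.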

[9] = Cmax in dog plasma at 50 mg/kg, po qd for 4 days; type: ADME, organism-based, Canis lupus familiaris; parameters: dose 50 mg/kg, route oral; in short: as §3
[10] = AUC (0 to infinity) in dog plasma at 50 mg/kg, po qd for 4 days; type: ADME, organism-based, Canis lupus familiaris; parameters: time infinity, dose 50 mg/kg, route oral; in short: as §3
[11] = tested on: Rattus norvegicus; experiment: Toxicity in rat assessed as change in kidney weight at 50 to 1800 mg/kg, po after 14 days; type: organism-based; parameters: dose 50-1800 mg/kg, route oral; details: in vivo, 336 h; in short: as §2
[12] = tested on: Rattus norvegicus; experiment: Tmax in rat liver assessed as 2'-F-2'-C-Methyluridine-5''-TP level at 50 mg/kg, po; type: ADME, organism-based; parameters: dose 50 mg/kg, route oral; details: in vivo
In short: (§4)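 Rats given a single oral gavage dose of 50 mg/kg in 0.5% carboxymethylcellulose sodium, 5 mL/kg. Livers taken at 0.5, 1, 2, 4, 6 and 12 h after CO2 sacrifice and ice-cold saline perfusion, then snap-frozen. Homogenized in 3 volumes of cold 70% methanol with 20 mM EDTA/EGTA. Triphosphate measured by LC/MS/MS (ESI, MRM negative mode), noncompartmental analysis.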

[13] = Half life in simulated intestinal fluid of pH 7.5 at 50 ug/mL; type: physicochemical
In short: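 Compound at 50 μg/mL in simulated gastric fluid (pH 1.2) or simulated intestinal fluid (pH 7.5), 37 °C, 20 h. Injected by reverse-phase HPLC every 2 h, peak area at 260 nm.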

[14] = Cytotoxicity against human erythroid progenitor cells after 14 to 16 days
[15] = tested on: Canis familiaris; experiment: Metabolic stability in dog liver assessed as 2'-F-2'-C-Methyluridine-5''-triphosphate level at 50 mg/kg, po; type: ADME, organism-based, Canis lupus familiaris; parameters: dose 50 mg/kg, route oral; details: in vivo
In short: (§5)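 Dogs and cynomolgus monkeys gavaged once daily with 50 mg/kg in 20% w/v hydroxypropyl-β-cyclodextrin for 4 days. At 4 h postdose on day 4, under pentobarbital, the liver was perfused with ice-cold saline via a portal cannula. Five lobe samples were snap-frozen and homogenized in 3 volumes of cold 70% methanol with 20 mM EDTA/EGTA. Prodrug and triphosphate measured by LC/MS/MS.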

[16] = tested on: Rattus norvegicus; experiment: Toxicity in rat assessed as change in liver weight at 50 to 1800 mg/kg, po after 14 days; type: organism-based; parameters: dose 50-1800 mg/kg, route oral; details: in vivo, 336 h; in short: as §2
[17] = AUC (0 to infinity) in cynomolgus monkey plasma at 50 mg/kg, po qd for 4 days; type: ADME, organism-based, Macaca fascicularis; parameters: time infinity, dose 50 mg/kg, route oral; in short: as §3
[18] = Cytotoxicity against human BxPC3 cells at 100 uM; type: cell-based; details: bxpc-3, 100 µM
In short: (§6)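 Huh7, HepG2 and BxPC3 cells at 2 × 10^3 per well, CEM at 5 × 10^3 per well. Compound serially diluted from 100 μM, 8 days at 37 °C. MTS added for 2 h, absorbance read at 490 nm with medium-only blanks. CC50 taken relative to untreated cells.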

[19] = Half life in simulated gastric fluid at pH 1.2 at 50 ug/mL; type: physicochemical
In short: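 Compound at 50 μg/mL in simulated gastric fluid (pH 1.2) or simulated intestinal fluid (pH 7.5), 37 °C, 20 h. Injected by reverse-phase HPLC every 2 h, peak area at 260 nm. Percent parent remaining relative to 0 h, giving half-life.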

[20] = Cytotoxicity against human myeloid progenitor cells after 14 to 16 days
[21] = Tmax in dog plasma at 50 mg/kg, po qd for 4 days; type: ADME, organism-based, Canis lupus familiaris; parameters: dose 50 mg/kg, route oral; in short: as §3
[22] = species on record: Homo sapiens; experiment: Half life in human plasma at 100 uM
[23] = tested on: CCRF-CEM; experiment: Cytotoxicity against human CEM cells at 100 uM; type: cell-based; in short: as §6
[24] = AUC (0 to t) in cynomolgus monkey plasma at 50 mg/kg, po qd for 4 days; type: ADME, organism-based, Macaca fascicularis; parameters: dose 50 mg/kg, route oral; in short: as §3
[25] = tested on: Rattus norvegicus; experiment: Toxicity in rat assessed as mortality at 50 to 1800 mg/kg, po after 14 days; type: organism-based; parameters: dose 50-1800 mg/kg, route oral; details: in vivo, 336 h; in short: as §2
[26] = tested on: Canis familiaris; experiment: Metabolic stability in dog liver assessed as prodrug level at 50 mg/kg, po; type: ADME, organism-based, Canis lupus familiaris; parameters: dose 50 mg/kg, route oral; details: in vivo; in short: as §5
[27] = Permeability by PAMPA assay; type: ADME; details: read-out: permeability
In short: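 PAMPA with a lecithin-in-dodecane (20 mg/mL) coated filter donor. Donor held 200 μg/mL compound in PBS pH 7.4 with 2% DMSO; acceptor held PBS with 2% DMSO. Left 24 h. Donor and acceptor concentrations measured by LC/MS/MS (MRM), and Pe calculated from concentrations, volumes, filter area and time.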

[28] = Half life in human liver S9 fraction at 100 uM; type: ADME, subcellular
In short: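 Compound at 100 μM in 50 mM K2HPO4 pH 7.4 with 5 mM MgCl2. Started with 4 mg/mL human liver S9 at 37 °C. Samples at 0–24 h quenched with acetonitrile. Parent remaining measured by LC/MS/MS peak area relative to 0 h, and half-life calculated.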

[29] = AUC (0 to t) in dog plasma at 50 mg/kg, po qd for 4 days; type: ADME, organism-based, Canis lupus familiaris; parameters: dose 50 mg/kg, route oral; in short: as §3
[30] = tested on: Rattus norvegicus; experiment: Toxicity in rat assessed as change in macroscopic pathology at 50 to 1800 mg/kg, po after 14 days; type: organism-based; parameters: dose 50-1800 mg/kg, route oral; details: in vivo, 336 h; in short: as §2
[31] = tested on: Rattus norvegicus; experiment: AUC (0 to t) in rat liver assessed as 2'-F-2'-C-Methyluridine-5''-TP level at 50 mg/kg, po; type: ADME, organism-based; parameters: dose 50 mg/kg, route oral; details: in vivo; in short: as §4
[32] = tested on: Cynomolgus monkey; experiment: Metabolic stability in cynomolgus monkey liver assessed as prodrug level at 50 mg/kg, po; type: ADME, organism-based, Macaca fascicularis; parameters: dose 50 mg/kg, route oral; details: in vivo; in short: as §5
[33] = Cytotoxicity against HuH7 cells at 100 uM; type: cell-based; details: human, huh-7, 100 µM; in short: as §6
[34] = tested on: Hepatitis C virus; experiment: Antiviral activity against HCV infected in human clone A cells assessed as inhibition of cellular rRNA replication at 50 uM; type: functional, Hepacivirus hominis
[35] = tested on: Cynomolgus monkey; experiment: Metabolic stability in cynomolgus monkey liver assessed as 2'-F-2'-C-Methyluridine-5''-triphosphate level at 50 mg/kg, po; type: ADME, organism-based, Macaca fascicularis; parameters: dose 50 mg/kg, route oral; details: in vivo; in short: as §5
[36] = tested on: Rattus norvegicus; experiment: Cmax in rat liver assessed as 2'-F-2'-C-Methyluridine-5''-TP level at 50 mg/kg, po; type: ADME, organism-based; parameters: dose 50 mg/kg, route oral; details: in vivo; in short: as §4
[37] = Tmax in cynomolgus monkey plasma at 50 mg/kg, po qd for 4 days; type: ADME, organism-based, Macaca fascicularis; parameters: dose 50 mg/kg, route oral; in short: as §3
[38] = tested on: HepG2; experiment: Cytotoxicity against human HepG2 cells at 100 uM; type: cell-based; details: hepg2, 100 µM; in short: as §6
[39] = tested on: Rattus norvegicus; experiment: AUC (0 to infinity) in rat liver assessed as 2'-F-2'-C-Methyluridine-5''-TP level at 50 mg/kg, po; type: ADME, organism-based; parameters: time infinity, dose 50 mg/kg, route oral; details: in vivo; in short: as §4
[40] = Cytotoxicity against human HepG2 cells assessed as inhibition of mitochondrial DNA; type: cell-based; in short: as §1
[41] = Cytotoxicity against human HepG2 cells assessed as inhibition of ribosomal DNA; type: cell-based; in short: as §1

CC(C)OC(=O)[C@H](C)N[P@@](=O)(OC[C@H]1O[C@@H](n2ccc(=O)[nH]c2=O)[C@](C)(F)[C@@H]1O)Oc1ccccc1
Activity [1]: Non-toxic
EC90 [2]: 3.3 µM
EC90 ([3]; Hepatitis C virus): 7.5 µM
Activity [4]: Non-toxic
EC90 [5]: 1.3 µM
EC90 [6]: > 100 µM

COC(=O)[C@H](C)NP(=O)(OC[C@H]1O[C@@H](n2ccc(=O)[nH]c2=O)[C@](C)(F)[C@@H]1O)Oc1ccccc1 (stereo partly drawn)
Activity [7]: Non-toxic
Cmax [8]: 19 ng/mL
Cmax [9]: 317 ng/mL
AUC(0-inf) [10]: 420 ng·h/mL
Activity [11]: Non-toxic
Tmax [12]: 6 h
half-life at 50 ug/mL [13]: > 20 h
IC50 [14]: > 50 µM
Drug uptake [15]: 4960 ng/g
Activity [16]: Non-toxic
AUC(0-inf) [17]: 34 ng·h/mL
Activity [18]: Non-toxic
half-life at 50 ug/mL [19]: 15.5 h
IC50 [20]: > 50 µM
Tmax [21]: 1 h
EC90 ([3]; Hepatitis C virus): 0.91 µM
half-life at 100 µM [22]: 16.7 h
Activity [23]: Non-toxic
AUC(0-t) at 96 h [24]: 27 ng·h/mL
Activity [25]: Non-toxic
Drug uptake [26]: 5.24 ng/g
Papp [27]: 0.007 ×10⁻⁶ cm/s
half-life at 100 µM [28]: 0.18 h
AUC(0-t) at 96 h [29]: 418 ng·h/mL
Activity [30]: Non-toxic
AUC [31]: 14206 ng·h/g
Drug uptake [32]: 4.66 ng/g
Activity [33]: Non-toxic
inhibition at 50 µM [34]: 0%
Drug uptake [35]: 26 ng/g
Cmax [36]: 1985 ng/g
Tmax [37]: 0.25 h
Activity [38]: Non-toxic
AUC [39]: 18968 ng·h/g

CC(C)OC(=O)[C@H](C)N[P@](=O)(OC[C@H]1O[C@@H](n2ccc(=O)[nH]c2=O)[C@](C)(F)[C@@H]1O)Oc1ccccc1 [SOFOSBUVIR]
Activity [1]: Non-toxic
EC90 [2]: 0.23 µM
EC90 [3]: 0.42 µM
CC90 [40]: 72.1 µM
Activity [4]: Non-toxic
EC90 [5]: 0.11 µM
CC90 [41]: 68.6 µM
EC90 [6]: 7.8 µM
